Screening data: PubChem BioAssay, Johns Hopkins Ion Channel Center
Hits are enriched below; roughly 3.8% of the tested compounds scored in any of these assays.
hERG rescue: hERG rescue from dofetilide block, primary screen, cell-based, CHO-hERG, FluxOR thallium flux, dofetilide IC70; dofetilide IC70 present; Voltage-gated inwardly rectifying potassium channel KCNH2 (Homo sapiens), Q12809; activation (rescue from dofetilide block), less the hit threshold, % at 10 µM; AID 1511, 2009; hit rate 0.51% among 310,000;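 active = activation above the mean of controls blocked by dofetilide plus 5 SD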;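 note: thallium influx through hERG after potassium depolarization seen as dye fluorescence rise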
Kir21 block: inhibitors of mouse Kir2.1 inward-rectifier potassium channel | Inward rectifier potassium channel 2 (Mus musculus), P35561 | hit rate 0.85% among 310,000 | B-score at 10 µM | HEK293-Kir2.1, FluxOR thallium flux fluorescence; active compounds read low;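 active = fluorescence ratio B-score at or below minus 3 SD of library scores, with starting-brightness B-score within 2 SD, cut at about -4.2 in these data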;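 note: channel flux triggered by added potassium and thallium sulfate stimulus; B-score of peak minus minimum fluorescence over baseline after thallium stimulus; more negative B-score means stronger Kir2.1 block with less thallium influx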
Target sequence (P35561 whole entry, looked up): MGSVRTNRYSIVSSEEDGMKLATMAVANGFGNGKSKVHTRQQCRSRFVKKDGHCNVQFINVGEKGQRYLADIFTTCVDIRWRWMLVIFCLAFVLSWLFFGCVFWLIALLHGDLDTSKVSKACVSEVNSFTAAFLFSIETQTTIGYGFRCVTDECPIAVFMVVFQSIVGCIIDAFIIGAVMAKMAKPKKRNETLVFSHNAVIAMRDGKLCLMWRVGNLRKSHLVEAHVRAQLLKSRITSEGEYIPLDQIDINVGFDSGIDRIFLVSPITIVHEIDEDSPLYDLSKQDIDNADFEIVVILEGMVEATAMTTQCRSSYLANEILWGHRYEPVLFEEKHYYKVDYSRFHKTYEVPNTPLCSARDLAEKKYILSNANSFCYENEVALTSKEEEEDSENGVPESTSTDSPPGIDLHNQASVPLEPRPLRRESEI
KCNQ1 inh: inhibitors of human KCNQ1 channel, primary screen, cell-based, thallium flux, high-throughput | CHO-K1 KCNQ1, FluxOR thallium flux fluorescence; active compounds read high | B-score at 10 µM | hit rate 1.3% among 310,000 | AID 2642, 2010;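 active = compounds whose thallium flux B-score, printed positive for inhibition, exceeds three library SD while starting fluorescence stays within three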;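 note: channel opened by potassium depolarization with thallium stimulus after 20 min compound exposure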
KCNK3 block: human KCNK3 channel inhibitors, primary screen, CHO cells, FluxOR thallium flux, B-score. Potassium channel subfamily K member 3 (Homo sapiens), O14649. FluxOR fluorescence; active compounds read low. B-score at 10 µM. hit rate 0.84% among 340,000. AID 602410, 2012;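 active = B-score under library mean minus 4 SD, starting fluorescence ratio at most library mean plus 5 SD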;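 note: more negative B-score means stronger inhibition of thallium flux through KCNK3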
KCNQ1 pot: potentiators or activators of KCNQ1 channel, primary screen, cell-based, thallium flux, high-throughput; CHO-K1 KCNQ1, thallium flux FluxOR fluorescence; active compounds read high; Potassium voltage-gated channel subfamily KQT member 1 (Homo sapiens), P51787; hit rate 0.35% among 310,000; B-score at 10 µM; AID 2648, 2010;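 active = fluorescence ratio B-score, a plate-corrected score, at least three library SD, with initial intensity B-score within 5 SD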
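Material: CHO-K1 cells stably expressing KCNQ1. Medium: assay buffer for compound exposure, DMSO matched across wells. Reagent: K+/Tl+ depolarizing stimulus. Compound dosing: single-concentration screen. Times: 37 °C overnight plating, 90-min dark dye load, 20-min compound pretreatment. Technique: FluxOR Tl+ flux fluorescence.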
KCNK9 inh: KCNK9 potassium channel inhibitors, primary screen, HEK293 cells, thallium flux | Potassium channel subfamily K member 9 (Homo sapiens), Q9NPC2 | FluxOR thallium flux fluorescence; active compounds read low | B-score at 10 µM | hit rate 1.2% among 310,000 | AID 488922, 2010;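 active = ratio B-score over 3 SD below the library mean, with starting fluorescence within 5 SD of its mean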;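 note: negative B-score means less thallium flux so channel inhibition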
The depositor's hits bear a star.

How did Cc1ccc(-c2ccc(C(=O)O)[nH]2)cc1 do in these assays?
hERG rescue: -12; Kir21 block: -0.16; KCNQ1 inh: inactive; KCNK3 block: inactive; KCNQ1 pot: inactive; KCNK9 inh: inactive

Results for COCCCNC(=O)c1ccc2c3c(onc13)-c1ccccc1C2=O ?
hERG rescue: -56; Kir21 block: -14; KCNQ1 inh: 10*; KCNK3 block: inactive; KCNQ1 pot: inactive; KCNK9 inh: inactive

What do the screens show for `O=C(COc1ccc(C(=O)c2ccccc2)cc1)Nc1cccnc1`?
hERG rescue: 16*; Kir21 block: 0.53; KCNQ1 inh: inactive; KCNK3 block: inactive; KCNQ1 pot: inactive; KCNK9 inh: inactive

How did O=c1c2ccccc2nnn1Cc1ccc(F)cc1 do in these assays?
hERG rescue: -9; Kir21 block: 2.2; KCNQ1 inh: inactive; KCNK3 block: inactive; KCNQ1 pot: inactive; KCNK9 inh: inactive

How did O=C(CCc1ccccc1Cl)NC1CCCN(c2ccc(C(F)(F)F)cn2)C1 (stereo not given) do in these assays?
hERG rescue: -6; Kir21 block: 0.1; KCNQ1 inh: inactive; KCNK3 block: inactive; KCNQ1 pot: inactive; KCNK9 inh: inactive

How did O=c1c2ccccc2nc(SCc2ccc([N+](=O)[O-])cc2)n1-c1ccccc1 do in these assays?
hERG rescue: -13; Kir21 block: 0.37; KCNQ1 inh: inactive; KCNK3 block: inactive; KCNQ1 pot: inactive; KCNK9 inh: -7.7*

What do the screens show for `CCN(CC(=O)Nc1ccccc1C(F)(F)F)C(=O)c1cc(-c2ccccc2)nn1-c1ccccc1`?
hERG rescue: -16; Kir21 block: -0.44; KCNQ1 inh: inactive; KCNK3 block: inactive; KCNQ1 pot: inactive; KCNK9 inh: inactive

Results for Cc1ccc(S(=O)(=O)NCCSCc2ccccc2)cc1 ?
hERG rescue: -10; Kir21 block: -5.7*; KCNQ1 inh: inactive; KCNK3 block: inactive; KCNQ1 pot: inactive; KCNK9 inh: inactive

Results for CCCN(CCC)S(=O)(=O)c1ccc2c(c1)CCCN2C(C)=O ?
hERG rescue: 1; Kir21 block: -3.2; KCNQ1 inh: inactive; KCNK3 block: inactive; KCNQ1 pot: inactive; KCNK9 inh: inactive

Results for O=S(=O)(Cc1ccccc1)NCC1CCCO1 (stereo not given) ?
hERG rescue: 4.7*; Kir21 block: -1.5; KCNQ1 inh: inactive; KCNK3 block: inactive; KCNQ1 pot: inactive; KCNK9 inh: inactive

Results for Cc1onc(-c2ccccc2)c1C(=O)Nc1sc2c(c1C#N)CCC2 ?
hERG rescue: -12; Kir21 block: 1.6; KCNQ1 inh: inactive; KCNK3 block: inactive; KCNQ1 pot: inactive; KCNK9 inh: inactive

What do the screens show for `Cc1cccc(C)c1NC(=O)N1CCC(n2cnc3ccccc32)CC1`?
hERG rescue: -17; Kir21 block: -0.38; KCNQ1 inh: inactive; KCNK3 block: inactive; KCNQ1 pot: inactive; KCNK9 inh: inactive

What do the screens show for `COc1c(C)cc(C(=O)C2CCCN(C(=O)c3csc(C)n3)C2)cc1C` (stereo not given)?
hERG rescue: -6; Kir21 block: 1.4; KCNQ1 inh: inactive; KCNK3 block: inactive; KCNQ1 pot: inactive; KCNK9 inh: inactive

What do the screens show for `N#Cc1ccc(COC(=O)c2cnc(Cl)c(Cl)c2)cc1`?
hERG rescue: -2; Kir21 block: -1.2; KCNQ1 inh: inactive; KCNK3 block: inactive; KCNQ1 pot: inactive; KCNK9 inh: inactive

What do the screens show for `N#Cc1c(N)oc(-c2ccc3c(c2)OCO3)c1-c1ccc2c(c1)OCO2`?
hERG rescue: -11; Kir21 block: 0.54; KCNQ1 inh: inactive; KCNK3 block: inactive; KCNQ1 pot: inactive; KCNK9 inh: -6.8*

How did CCOC(=O)CSC1=C(C#N)C(c2ccc(C)o2)CC(=O)N1 (stereo not given) do in these assays?
hERG rescue: -3; Kir21 block: -4.4*; KCNQ1 inh: inactive; KCNK3 block: inactive; KCNQ1 pot: inactive; KCNK9 inh: inactive

How did O=C(CN1C(=O)c2cccnc2Oc2ccc(Cl)cc21)Nc1ccccc1F do in these assays?
hERG rescue: -8; Kir21 block: 1.5; KCNQ1 inh: inactive; KCNK3 block: inactive; KCNQ1 pot: inactive; KCNK9 inh: -6.8*

How did CCc1ccc(N2CC(C)Cn3c2nc2c3c(=O)[nH]c(=O)n2C)cc1 (stereo not given) do in these assays?
hERG rescue: 1; Kir21 block: 0.99; KCNQ1 inh: inactive; KCNK3 block: inactive; KCNQ1 pot: inactive; KCNK9 inh: inactive

What do the screens show for `COc1ccc(CNCCC(c2ccccc2)c2ccc3c(c2)OCO3)cc1` (stereo not given)?
hERG rescue: -16; Kir21 block: -8.1*; KCNQ1 inh: inactive; KCNK3 block: inactive; KCNQ1 pot: inactive; KCNK9 inh: inactive

What do the screens show for `CC(C)(C)NCC(=O)N/N=C/c1ccc(OCc2ccccc2)cc1`?
hERG rescue: -20; Kir21 block: -4.3*; KCNQ1 inh: inactive; KCNK3 block: inactive; KCNQ1 pot: inactive; KCNK9 inh: inactive

What do the screens show for `Oc1ccccc1CN(Cc1ccco1)CC(O)COCc1ccc(Cl)cc1` (stereo not given)?
hERG rescue: -8; Kir21 block: -0.85; KCNQ1 inh: inactive; KCNK3 block: inactive; KCNQ1 pot: inactive; KCNK9 inh: inactive

How did N#C/C(=N\Nc1ccc(Cl)cc1)C(N)=S do in these assays?
hERG rescue: -12; Kir21 block: -0.44; KCNQ1 inh: 6*; KCNK3 block: inactive; KCNQ1 pot: inactive; KCNK9 inh: inactive

What do the screens show for `O=C(Nc1ccc(C(=O)Oc2ccccc2)c(O)c1)c1ccccc1`?
hERG rescue: -1; Kir21 block: 0.7; KCNQ1 inh: inactive; KCNK3 block: inactive; KCNQ1 pot: inactive; KCNK9 inh: -7.2*

What do the screens show for `CCCSc1nc(C)cc(C)c1S(=O)(=O)c1ccccc1C`?
hERG rescue: -2; Kir21 block: -1.4; KCNQ1 inh: inactive; KCNK3 block: inactive; KCNQ1 pot: inactive; KCNK9 inh: -7.5*

What do the screens show for `O=c1cc(O)sc2ccccc12`?
hERG rescue: -6; Kir21 block: -1.2; KCNQ1 inh: inactive; KCNK3 block: inactive; KCNQ1 pot: inactive; KCNK9 inh: inactive

What do the screens show for `Cc1ccc(C2CC(c3cccs3)=NN2C(=O)CCl)cc1` (stereo not given)?
hERG rescue: -2; Kir21 block: -4; KCNQ1 inh: inactive; KCNK3 block: inactive; KCNQ1 pot: inactive; KCNK9 inh: inactive

How did N#CC1(NC(=O)COc2cccnc2[N+](=O)[O-])CCCCC1 do in these assays?
KCNK3 block: inactive

What do the screens show for `C/C(=N\Nc1nc2ccccc2[nH]1)c1ccc(Cl)s1`?
hERG rescue: -8; Kir21 block: 1.4; KCNQ1 inh: inactive; KCNK3 block: inactive; KCNQ1 pot: 11*; KCNK9 inh: inactive
